Reference: ChEMBL document CHEMBL4196108, “5-Aroylindoles Act as Selective Histone Deacetylase 6 Inhibitors Ameliorating Alzheimer's Disease Phenotypes” (J Med Chem, 2018)
Calls of active or inactive are those of the source. The calls are words filed in the database; no cut-off is given here.

Tests used:
[1] = target: T1, Protein deacetylase HDAC6 (Homo sapiens) (UniProt Q9UBN7); assay: Inhibition of HDAC6 in human SH-SY5Y cells transfected with pCAX FLAG APP and pRK5-EGFP-Tau P301L plasmids assessed as inhibition of amyloid beta (1 to 40)-induced Tau P301L mutant phosphorylation at 1 uM after 24 hrs by Western blot analysis
T1 sequence (whole entry): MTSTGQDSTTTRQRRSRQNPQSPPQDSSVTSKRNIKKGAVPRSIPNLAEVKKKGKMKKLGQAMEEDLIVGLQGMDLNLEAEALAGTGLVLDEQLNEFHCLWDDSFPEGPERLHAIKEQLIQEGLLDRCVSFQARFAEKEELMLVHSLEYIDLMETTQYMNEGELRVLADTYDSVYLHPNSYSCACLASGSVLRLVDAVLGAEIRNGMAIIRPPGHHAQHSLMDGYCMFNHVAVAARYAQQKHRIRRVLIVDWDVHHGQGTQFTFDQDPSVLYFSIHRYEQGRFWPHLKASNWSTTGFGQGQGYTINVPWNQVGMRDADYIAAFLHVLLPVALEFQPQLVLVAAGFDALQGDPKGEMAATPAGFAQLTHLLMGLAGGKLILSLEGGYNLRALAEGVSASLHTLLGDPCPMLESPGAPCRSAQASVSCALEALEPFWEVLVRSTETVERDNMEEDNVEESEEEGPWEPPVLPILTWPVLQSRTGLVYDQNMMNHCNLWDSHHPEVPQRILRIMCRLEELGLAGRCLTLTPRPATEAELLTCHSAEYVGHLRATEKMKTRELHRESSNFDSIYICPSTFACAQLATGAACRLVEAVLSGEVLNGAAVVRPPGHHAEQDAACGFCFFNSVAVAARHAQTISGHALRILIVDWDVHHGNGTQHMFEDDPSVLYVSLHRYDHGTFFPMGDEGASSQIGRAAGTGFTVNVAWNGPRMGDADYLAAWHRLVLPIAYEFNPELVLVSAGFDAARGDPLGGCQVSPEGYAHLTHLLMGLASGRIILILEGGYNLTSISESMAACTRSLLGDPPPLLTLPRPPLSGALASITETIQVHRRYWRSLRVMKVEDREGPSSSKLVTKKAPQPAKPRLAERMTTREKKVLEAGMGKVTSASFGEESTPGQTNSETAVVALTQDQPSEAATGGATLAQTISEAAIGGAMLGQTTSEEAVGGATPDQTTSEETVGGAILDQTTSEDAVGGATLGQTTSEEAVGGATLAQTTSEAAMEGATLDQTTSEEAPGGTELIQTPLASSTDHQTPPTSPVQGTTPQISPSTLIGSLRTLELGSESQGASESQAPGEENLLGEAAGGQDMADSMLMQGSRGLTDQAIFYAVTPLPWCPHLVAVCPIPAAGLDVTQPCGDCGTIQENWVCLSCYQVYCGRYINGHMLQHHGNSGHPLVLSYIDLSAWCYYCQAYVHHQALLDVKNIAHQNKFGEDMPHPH

[2] = target: T1, Protein deacetylase HDAC6 (Homo sapiens); assay: Inhibition of HDAC6 in human SH-SY5Y cells transfected with pCAX FLAG APP and pRK5-EGFP-Tau P301L plasmids assessed as increase in HSP70 protein expression at 1 uM after 24 hrs by Western blot analysis; type: cell-based
How it was run: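 SH-SY5Y and Neuro-2a cells cotransfected 24 h with APP695/Tau P301L plasmids, treated 24 h at 1 µM (ACY-1215 reference). 30 µg lysate immunoprecipitated overnight at 4 °C with anti-HDAC6 or anti-acetyl-lysine antibodies plus protein A/G beads, run on 8% SDS-PAGE, probed for Hsp90; Hsp70 by immunoblot. Three independent experiments.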

Rattus norvegicus = assay: Reversal of scopolamine-induced spatial memory impairment in Wistar rat assessed as decrease in transfer latency time at 25 mg/kg, po administered once daily for 1 week followed by scopolamine challenge 90 mins prior to test by elevated plus maze test; type: functional, organism-based
How it was run: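 Male Wistar rats, 7 weeks old, dosed orally at 25 mg/kg in 1% carboxymethyl cellulose/0.5% Tween 80 once daily. Scopolamine 1 mg/kg i.p. 90 min before test trial (controls excluded). Morris water maze (hidden platform escape latency), elevated plus maze (started at open-arm end, time to closed arm), then CA1 phospho-tau Ser396/Ser404 immunohistochemistry.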

SH-SY5Y = assay: Inhibition of APP levels in human SH-SY5Y cells transfected with pCAX FLAG APP and pRK5-EGFP-Tau P301L plasmids at 1 uM after 24 hrs by Western blot analysis; type: functional, cell-based
How it was run: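 SH-SY5Y or Neuro-2a cells cotransfected 24 h with pCAX APP695 and pRK5-EGFP-Tau P301L, then treated 24 h at 1 µM. 20 µg lysate protein immunoblotted for APP and phospho-tau Ser396/Ser404. Mean ± STD of three independent experiments; Student's t-test.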

[3] = Toxicity in Balb/c mouse assessed as survival rate at 1000 mg/kg, ip qd administered for 6 days followed by 1 week recovery (reference value: 100%); type: organism-based; details: in vivo

With `COc1ccc(C(=O)c2ccc3c(ccn3Cc3ccc(C(=O)NO)cc3)c2)cc1` the inhibition [1] was “Active”, the inhibition [2] was “Active” and the Activity (Rattus norvegicus) was “Active”. The inhibition (SH-SY5Y) was “Active” and the survival [3] was 100%.
